Assay results as given in ChEMBL document CHEMBL3784970, “Synthesis and molecular docking of N'-arylidene-5-(4-chlorophenyl)-1-(3,4-dichlorophenyl)-4-methyl-1H-pyrazole-3-carbohydrazides as novel hypoglycemic and antioxidant dual agents” (Bioorg Med Chem, 2016).
One block for each molecule: values may come before it. The source made the active and inactive calls. No cut-off for these calls is given here.

Legend:
[1] = Antioxidant activity assessed as DPPH radical scavenging activity incubated for 20 mins; type: physicochemical
How it was run: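 DPPH (100 μM in ethanol) was mixed with sample at different concentrations and incubated 20 min at room temperature in the dark, then A517 was read. % scavenging was calculated against a water control. IC was reported as mean ± SEM, n = 3.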

Rattus norvegicus [2] = assay: Antidiabetic activity in streptozotocin/nicotinamide-induced Wistar rat model of diabetes assessed as plasma glucose variation at 50 mg/kg, ig measured at 1 hr post dose by glucometric analysis (reference value: 17 +/- 8%); type: functional
Rattus norvegicus [3] = assay: Antidiabetic activity in streptozotocin/nicotinamide-induced Wistar rat model of diabetes assessed as plasma glucose variation at 50 mg/kg, ig measured at 3 hrs post dose by glucometric analysis (reference value: -13 +/- 10%); type: functional
Rattus norvegicus [4] = assay: Antidiabetic activity in streptozotocin/nicotinamide-induced Wistar rat model of diabetes assessed as plasma glucose variation at 50 mg/kg, ig measured at 5 hrs post dose by glucometric analysis (reference value: -2 +/- 6%); type: functional
Rattus norvegicus [5] = assay: Antidiabetic activity in streptozotocin/nicotinamide-induced Wistar rat model of diabetes assessed as plasma glucose variation at 50 mg/kg, ig measured at 7 hrs post dose by glucometric analysis (reference value: -5 +/- 8%); type: functional
[6] = Antioxidant activity assessed as DPPH radical scavenging activity at 1 uM incubated for 20 mins; type: physicochemical
[7] = Antioxidant activity assessed as DPPH radical scavenging activity at 10 uM incubated for 20 mins; type: physicochemical
[8] = Antioxidant activity assessed as DPPH radical scavenging activity at 100 uM incubated for 20 mins; type: physicochemical
Rattus norvegicus [9] = assay: Antidiabetic activity in streptozotocin/nicotinamide-induced Wistar rat model of diabetes assessed as plasma glucose reduction at 50 mg/kg, ig measured at 1 to 7 hrs post dose by glucometric analysis; type: functional, organism-based

IC50 [1]: 10.9 µM
Structure (SMILES): Cc1c(C)c2c(c(C)c1O)CC[C@@](C)(CCC[C@H](C)CCC[C@H](C)CCCC(C)C)O2 [ALPHA-TOCOPHEROL]

Structure (SMILES): Cc1c(C(=O)NN2CCCCC2)nn(-c2ccc(Cl)cc2Cl)c1-c1ccc(Cl)cc1 [RIMONABANT]
Activity (Rattus norvegicus [2]): -30%
Activity (Rattus norvegicus [3]): -21%
Activity (Rattus norvegicus [4]): -30%
Activity (Rattus norvegicus [5]): -39%

Structure (SMILES): O=c1c(O)c(-c2ccc(O)c(O)c2)oc2cc(O)cc(O)c12 [QUERCETIN]
IC50 [1]: 31.7 µM

Activity [6]: 2.65%
Activity [7]: 23.29%
Activity [8]: 90.61%
IC50 [1]: 35.8 µM
Structure (SMILES): COc1cc(/C=C/C(=O)O)cc(OC)c1O [SINAPINATE]

Structure (SMILES): COc1cc(/C=N/NC(=O)c2nn(-c3ccc(Cl)c(Cl)c3)c(-c3ccc(Cl)cc3)c2C)ccc1O
Activity (Rattus norvegicus [9]): Active

Activity [6]: 3.06%
Activity [7]: 14.52%
Activity [8]: 78.73%
IC50 [1]: 47.7 µM
Structure (SMILES): COc1cc(/C=C/C(=O)O)ccc1O [FERULATE]

Structure (SMILES): COc1ccc(Cl)cc1C(=O)NCCc1ccc(S(=O)(=O)NC(=O)NC2CCCCC2)cc1 [GLYBURIDE]
Activity (Rattus norvegicus [2]): -4%
Activity (Rattus norvegicus [3]): -31%
Activity (Rattus norvegicus [4]): -31%
Activity (Rattus norvegicus [5]): -31%
